CASP6 VEID inh – inhibitors of human caspase-6; P55212; purified caspase-6, Z-VEID-R110 cleavage fluorescence; inhibition, % at 12.5 µM; 350,000 tested, 0.53% active;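 active = mean inhibition across replicates at least about 35%, with every replicate also reaching that limit, limit read from the data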
FGF22 binding – binders of recombinant human FGF22 by thermal shift. SYPRO orange fluorescence; percent of sucrose octasulfate shift, DMSO zero. Q9HCT0. 340,000 tested, 1.5% active. activity (Tm shift, normalised), % at 9.99 µM. AID 651658;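 active = mean Tm shift, scaled 0 neutral to 100 positive control, at about 1.3% or above, every replicate too, limit read from the data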
NSD2 inh – NSD2 (human) methyltransferase inhibition. O96028. NSD2 peptide methylation, AlphaScreen, 120 min. inhibition, % at 12.5 µM. 310,000 tested, 0.54% active. AID 743445; in the data active = inhibition above about 50%
Target sequence (O96028 whole entry, looked up): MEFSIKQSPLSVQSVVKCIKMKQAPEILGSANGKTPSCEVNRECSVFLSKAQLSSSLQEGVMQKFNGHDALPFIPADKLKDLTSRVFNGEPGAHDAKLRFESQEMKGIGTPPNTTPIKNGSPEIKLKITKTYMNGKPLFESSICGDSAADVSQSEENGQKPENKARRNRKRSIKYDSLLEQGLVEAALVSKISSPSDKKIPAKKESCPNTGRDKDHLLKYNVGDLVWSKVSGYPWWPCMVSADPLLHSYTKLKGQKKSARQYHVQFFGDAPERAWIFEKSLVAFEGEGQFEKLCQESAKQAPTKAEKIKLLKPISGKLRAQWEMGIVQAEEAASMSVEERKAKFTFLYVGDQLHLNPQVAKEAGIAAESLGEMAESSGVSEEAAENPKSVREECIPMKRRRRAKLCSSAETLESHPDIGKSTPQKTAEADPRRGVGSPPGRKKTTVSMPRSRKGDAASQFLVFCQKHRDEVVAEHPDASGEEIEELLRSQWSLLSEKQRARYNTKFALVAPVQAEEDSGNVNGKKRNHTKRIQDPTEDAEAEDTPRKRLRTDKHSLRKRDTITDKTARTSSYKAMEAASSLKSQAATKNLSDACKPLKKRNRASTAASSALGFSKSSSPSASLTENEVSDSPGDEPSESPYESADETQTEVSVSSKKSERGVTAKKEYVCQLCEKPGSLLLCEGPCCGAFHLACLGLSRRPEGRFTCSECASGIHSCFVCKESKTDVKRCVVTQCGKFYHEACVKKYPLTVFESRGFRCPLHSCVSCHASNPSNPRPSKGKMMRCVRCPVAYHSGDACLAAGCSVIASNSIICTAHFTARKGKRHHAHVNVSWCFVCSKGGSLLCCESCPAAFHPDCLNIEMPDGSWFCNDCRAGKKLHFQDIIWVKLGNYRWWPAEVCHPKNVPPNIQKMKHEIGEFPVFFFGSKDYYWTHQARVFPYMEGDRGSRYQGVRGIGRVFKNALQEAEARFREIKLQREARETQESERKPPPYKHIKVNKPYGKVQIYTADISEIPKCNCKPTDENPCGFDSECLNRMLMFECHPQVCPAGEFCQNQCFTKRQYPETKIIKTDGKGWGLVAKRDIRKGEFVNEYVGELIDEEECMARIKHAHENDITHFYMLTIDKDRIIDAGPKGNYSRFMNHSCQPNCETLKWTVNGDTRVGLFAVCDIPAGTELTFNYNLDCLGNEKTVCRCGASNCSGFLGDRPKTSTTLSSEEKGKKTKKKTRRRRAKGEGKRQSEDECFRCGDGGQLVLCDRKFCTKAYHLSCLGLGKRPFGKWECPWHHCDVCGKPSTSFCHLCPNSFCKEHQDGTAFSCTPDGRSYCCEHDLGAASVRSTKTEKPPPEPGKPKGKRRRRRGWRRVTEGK
SIRT5 block – sirtuin-5 (human) deacylase inhibition. 330,000 tested, 1.1% active. inhibition, % at 15 µM. Q9NXA8. Purified SirT5, succinyl-peptide AMC, trypsin-coupled fluorescence. AID 652115; in the data active = inhibition above about 15%
UCH37 DUB inh – blocks the human deubiquitinase UCH37; purified proteasome/UCH37, Ub-AMC cleavage fluorescence; inhibition, % (test concentration not listed); 330,000 tested, 0.33% active; AID 588478;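 active = mean inhibition over replicate wells above about 20%, limit read from the data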
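Material: Human UCH37 enzyme supplied as purified proteasome complex | Schedule: 30 min compound-proteasome preincubation then 25 min substrate reaction, room temperature | Detection: AMC fluorescence from Ub-AMC cleavage, excitation 355 nm, emission 460 nm | Benchmarks: Wells without proteasome as full block, compound-free enzyme plus substrate as uninhibited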
Numbers stand for hits; . = inactive; / = no result given; ! = not active in a repeat. The list is not random: actives were taken first. Their share in the collection is about 2.6%.

SMILES	CASP6 VEID inh	FGF22 binding	NSD2 inh	SIRT5 block	UCH37 DUB inh
C[C@H](CO)N1C[C@H](C)[C@@H](CN(C)CC2CC2)Oc2cc(-c3cccc(C#N)c3)ccc2S1(=O)=O	.	.	/	16.0	/
Cc1ccccc1-c1cnc2c(c1)C(=O)N([C@H](C)CO)C[C@H](C)[C@H](CN(C)C(=O)c1ccncc1)O2	.	.	/	.	/
CCCC#Cc1ccc2c(c1)O[C@@H](CN(C)Cc1ccccc1)[C@@H](C)CN([C@H](C)CO)S2(=O)=O	.	.	/	.	/
Cc1cc(C)c(N2C(=O)CC(Sc3ccccc3N)C2=O)c(C)c1 (configuration not stated)	.	.	.	.	/
COc1ccc(S(=O)(=O)Nc2ccc3c(c2)C(=O)N([C@@H](C)CO)C[C@H](C)[C@H](CN(C)S(=O)(=O)c2ccc(OC)cc2)OCCCC[C@H](C)O3)cc1	/	15	/	/	/
O=C(NN=Cc1cn(Cc2ccccc2)c2ccccc12)c1cccnc1	/	/	/	/	.
CC1=CC(=NS(=O)(=O)c2ccccc2)C(C(C)C)=CC1=O	/	/	/	/	.
O=C(Nc1cccc2ccccc12)OCc1ccccc1	.	44	.	.	.
N/C(=N\OC(=O)c1cccc(Cl)c1)c1cccnc1	/	/	.	/	.
CN(C)c1cc(Nc2ccc(O)cc2)c([N+](=O)[O-])c2nonc12	.	.	.	.	.
O=C1CC2(CCCCC2)Oc2ccc(F)cc21	/	/	/	/	.
O=C(C[C@@H]1C=C[C@H](NS(=O)(=O)c2cccc(F)c2)[C@H](CO)O1)N1CCCCC1	.	.	/	.	/
COc1ccccc1/C=C1\SC(=S)N(CCC(=O)Nc2ccc(C(=O)O)c(O)c2)C1=O	40.8	/	.	45.8	.
Cc1ccc(N2C(=O)c3ccccc3C2C(=O)c2ccc(O)cc2O)cc1 (configuration not stated)	73.8	.	.	.	.
O=C(/C=C/c1ccccc1Cl)Nc1ccc(Cl)cn1	.	43	.	.	.
CCOC(=O)c1sc(NC(=O)C2C3C=CC(C3)C2C(=O)O)nc1C (configuration not stated)	54.8	.	.	.	.
CCOC(=O)C1CCCN(C(=S)Nc2ccc(S(=O)(=O)N3CCOCC3)cc2)C1 (configuration not stated)	.	42.9	.	/	.
Cc1ccc([N+](=O)[O-])cc1NC(=O)CN1CCCCC1	/	/	.	/	.
COc1ccc(S(=O)(=O)N(C)C[C@H]2Oc3cc(C#CC4CCCC4)ccc3S(=O)(=O)N([C@H](C)CO)C[C@H]2C)cc1	.	.	/	.	/
COc1ccc(S(=O)(=O)Nc2cccc3c2O[C@H](CN(C)S(=O)(=O)c2ccc(C)cc2)[C@H](C)CN([C@@H](C)CO)C3=O)cc1	/	.	/	/	/
CCCCN1C(=O)NC(NS(=O)(=O)c2ccc(N)cc2)(C(F)(F)F)C1=O (configuration not stated)	/	/	.	/	.
Cc1cc(C)n2nc(SCc3nnc(-c4cccs4)o3)nc2n1	.	43.2	.	.	.
C[C@@H]1CCCCO[C@H](CN(C)Cc2ccc(C(F)(F)F)cc2)[C@H](C)CN([C@H](C)CO)C(=O)c2cc(NS(=O)(=O)c3ccccc3)ccc2O1	.	/	/	.	/
Cc1ccc(S(=O)(=O)Nc2cccc3c2O[C@H](CN(C)Cc2ccc(C(=O)O)cc2)[C@@H](C)CN([C@H](C)CO)C3=O)cc1	.	.	/	.	/
CCCNC(=O)N(C)C[C@@H]1Oc2ncc(Br)cc2C(=O)N([C@H](C)CO)C[C@@H]1C	.	.	/	20!	/
SMILES	CASP6 VEID inh	FGF22 binding	NSD2 inh	SIRT5 block	UCH37 DUB inh
C[C@H](CO)N1C[C@H](C)[C@@H](CN(C)Cc2ccc(C(F)(F)F)cc2)OCCCC[C@H](C)Oc2ccc(NS(=O)(=O)c3ccc(F)cc3)cc2C1=O	.	/	/	20	/
Cc1cc(C)nc(NN=Cc2ccccc2OCc2cccc(Br)c2)n1	/	/	/	/	.
O=C(NCCOC(=O)Nc1cccc2ccccc12)OCc1ccccc1	.	.	.	.	.
Cc1cc(C)nc(NS(=O)(=O)c2ccc(NC(=O)Nc3ccccc3)cc2)n1	.	.	.	.	.
Cc1nc2cc(NS(=O)(=O)c3cccc(F)c3)ccc2s1	.	44	.	.	.
O=C(c1ccc(F)cc1)N1CCOCC1	.	.	.	21.7	.
COc1cccc(NC(=O)N[C@H]2CC[C@H](CC(=O)Nc3ccccc3)O[C@@H]2CO)c1	.	.	/	.	/
COc1ccc2c(c1)CCc1c(C(=O)Nc3ccn(Cc4ccc(C)cc4)n3)noc1-2	.	27.7	.	.	.
CCOC(=O)C1=C(C)NC(=S)NC1C (configuration not stated)	.	43.8	.	.	.
CN(C)CCNC(=O)c1ccccc1	/	/	.	/	.
O=C(NNC(=O)c1cccc2ccccc12)c1cccc(F)c1	.	43.4	.	/	.
CCN1CCN(C2=C(NS(=O)(=O)c3ccccc3)C(=O)c3ccccc3C2=O)CC1	47.7	.	56.7	.	.
COc1ccccc1NC(=O)COC(=O)CCC1CCCC1	.	.	.	.	.
COc1ccc(-c2csc(-c3ccccc3)n2)c(OC)c1	/	43	.	.	.
CN(C)/C=C/C(=O)c1ccc(-n2cccc2)cc1	.	.	.	.	22
O=C(c1cc2cc([N+](=O)[O-])ccc2oc1=O)N1CCN(c2ncccn2)CC1	/	/	/	/	.
C[C@@H]1CN([C@H](C)CO)C(=O)c2cc(NC(=O)Cc3ccccc3)ccc2O[C@@H](C)CCCCO[C@H]1CN(C)S(C)(=O)=O	.	.	/	.	/
CC(C)(C)C(C(=O)Oc1ccccc1)c1ccccc1 (configuration not stated)	.	.	/	/	24
O=C(Nc1cc(F)ccc1F)N1CC(=O)N2[C@H](CO)[C@H](c3ccc(C#CC4CCCCC4)cc3)[C@@H]2C1	.	.	/	17.2	/
Cc1ccc(S(=O)(=O)Nc2ccc3c(c2)C(=O)N([C@H](C)CO)C[C@H](C)[C@@H](CN(C)Cc2ccc(C(F)(F)F)cc2)OCCCC[C@H](C)O3)cc1	.	.	/	20.7	/
CC(=O)c1cccc(NC(=O)C(=O)Nc2cccc3ccccc23)c1	.	43.4	.	.	.
CC(=O)Nc1ccc(S(=O)(=O)N2CCCCC2c2cccnc2)cc1 (configuration not stated)	/	/	.	/	.
O=C(C[C@H]1C[C@H](C(=O)N2CCOCC2)[C@@]2(CCC3CCCC3)c3[nH]c4cc(-c5ccco5)ccc4c3CCN2C1=O)NCc1ccco1	.	.	/	28	.
O=C(N/N=C/c1cn(Cc2ccccc2)c2ccccc12)c1cc(O)cc(O)c1	53	.	.	.	/
C=CCNC(=O)[C@@H]1[C@H]2C(=O)O[C@H](c3ccccc3)[C@H](c3ccccc3)N2[C@H](c2ccccc2OCCO)[C@@]12C(=O)N(C(=O)OCCOC)c1ccc(C#CC3(O)CCCCCC3)cc12	.	/	/	.	/
COCCNC(=O)C[C@@H]1CC[C@H]2[C@@H](COC[C@@H](O)CN2C(=O)Nc2ccccc2OC)O1	.	.	/	.	/

Bioassay records (PubChem BioAssay)
